Laboratory results from ChEMBL document CHEMBL1136991, “Novel potent BRAF inhibitors: toward 1 nM compounds through optimization of the central phenyl ring” (J Med Chem, 2009).

How the values were obtained:
[1] = molecular target: Serine/threonine-protein kinase PAK 4 (Homo sapiens) (UniProt O96013); assay: Inhibition of PAK4 at 1 uM relative to control
[2] = molecular target: Serine/threonine-protein kinase Nek6 (Homo sapiens) (UniProt Q9HC98); assay: Inhibition of NEK6 at 1 uM relative to control
Serine/threonine-protein kinase Nek6 (Homo sapiens), sequence (Q9HC98 whole entry): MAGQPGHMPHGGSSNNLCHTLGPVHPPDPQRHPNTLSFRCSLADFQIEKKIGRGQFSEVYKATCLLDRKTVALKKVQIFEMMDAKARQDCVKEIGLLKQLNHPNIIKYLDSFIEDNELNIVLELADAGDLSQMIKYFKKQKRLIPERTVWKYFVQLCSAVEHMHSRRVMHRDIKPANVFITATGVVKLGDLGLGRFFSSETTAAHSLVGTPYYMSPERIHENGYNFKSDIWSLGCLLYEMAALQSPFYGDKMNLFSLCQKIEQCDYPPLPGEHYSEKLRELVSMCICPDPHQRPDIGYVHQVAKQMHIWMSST

[3] = molecular target: Maternal embryonic leucine zipper kinase (Homo sapiens) (UniProt Q14680); assay: Inhibition of MELK at 1 uM relative to control
[4] = molecular target: Myosin light chain kinase, smooth muscle (Homo sapiens) (UniProt Q15746); assay: Inhibition of smooth muscle MLCK at 1 uM relative to control; assay type: tissue-based; conditions: Muscle tissue
Myosin light chain kinase, smooth muscle (Homo sapiens), sequence (Q15746 whole entry): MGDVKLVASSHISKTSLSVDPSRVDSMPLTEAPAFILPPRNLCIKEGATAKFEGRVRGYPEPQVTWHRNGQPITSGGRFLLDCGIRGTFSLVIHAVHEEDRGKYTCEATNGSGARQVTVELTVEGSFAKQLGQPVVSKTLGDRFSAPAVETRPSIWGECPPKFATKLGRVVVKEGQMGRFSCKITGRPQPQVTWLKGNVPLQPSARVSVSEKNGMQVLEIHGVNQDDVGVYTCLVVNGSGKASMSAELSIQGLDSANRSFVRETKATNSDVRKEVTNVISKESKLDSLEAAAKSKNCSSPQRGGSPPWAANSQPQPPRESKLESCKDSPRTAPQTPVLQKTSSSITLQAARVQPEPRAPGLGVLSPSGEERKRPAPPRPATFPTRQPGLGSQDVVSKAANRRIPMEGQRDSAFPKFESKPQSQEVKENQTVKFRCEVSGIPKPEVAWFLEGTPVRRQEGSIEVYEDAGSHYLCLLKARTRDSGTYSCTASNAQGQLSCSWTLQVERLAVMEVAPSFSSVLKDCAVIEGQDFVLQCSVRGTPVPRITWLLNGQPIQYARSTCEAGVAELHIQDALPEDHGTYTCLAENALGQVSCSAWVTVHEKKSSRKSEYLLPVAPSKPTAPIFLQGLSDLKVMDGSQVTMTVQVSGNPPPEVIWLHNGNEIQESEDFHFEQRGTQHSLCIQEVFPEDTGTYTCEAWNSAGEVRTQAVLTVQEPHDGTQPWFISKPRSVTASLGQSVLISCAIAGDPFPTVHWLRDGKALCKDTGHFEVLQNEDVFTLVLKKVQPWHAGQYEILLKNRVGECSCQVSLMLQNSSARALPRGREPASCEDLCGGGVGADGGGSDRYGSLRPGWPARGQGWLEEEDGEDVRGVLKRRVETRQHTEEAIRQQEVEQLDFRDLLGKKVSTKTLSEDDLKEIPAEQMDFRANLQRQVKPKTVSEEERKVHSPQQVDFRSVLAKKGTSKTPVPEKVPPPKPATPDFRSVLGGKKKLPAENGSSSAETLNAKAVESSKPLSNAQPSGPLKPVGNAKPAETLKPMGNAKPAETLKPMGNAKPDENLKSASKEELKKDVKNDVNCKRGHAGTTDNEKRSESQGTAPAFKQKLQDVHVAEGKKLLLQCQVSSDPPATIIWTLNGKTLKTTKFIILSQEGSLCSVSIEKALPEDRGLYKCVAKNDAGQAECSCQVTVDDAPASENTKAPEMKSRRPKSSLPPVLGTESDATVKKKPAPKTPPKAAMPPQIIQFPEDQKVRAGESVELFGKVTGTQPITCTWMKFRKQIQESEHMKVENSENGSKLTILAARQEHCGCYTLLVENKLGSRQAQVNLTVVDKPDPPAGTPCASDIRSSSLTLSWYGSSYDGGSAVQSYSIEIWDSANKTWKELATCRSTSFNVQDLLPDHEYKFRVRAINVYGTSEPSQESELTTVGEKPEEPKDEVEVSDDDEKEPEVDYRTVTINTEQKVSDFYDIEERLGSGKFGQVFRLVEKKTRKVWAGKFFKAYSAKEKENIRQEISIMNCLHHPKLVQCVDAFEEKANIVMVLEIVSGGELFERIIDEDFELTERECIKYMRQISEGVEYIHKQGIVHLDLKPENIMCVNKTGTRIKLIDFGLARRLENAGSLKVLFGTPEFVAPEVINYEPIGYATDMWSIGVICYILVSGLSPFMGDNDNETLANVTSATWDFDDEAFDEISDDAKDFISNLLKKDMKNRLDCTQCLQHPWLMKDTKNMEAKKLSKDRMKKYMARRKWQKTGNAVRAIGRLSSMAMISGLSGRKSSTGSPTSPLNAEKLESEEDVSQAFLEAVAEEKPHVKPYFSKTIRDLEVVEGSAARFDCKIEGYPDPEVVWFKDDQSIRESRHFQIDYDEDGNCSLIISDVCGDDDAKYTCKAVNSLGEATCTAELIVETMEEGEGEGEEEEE

[5] = Growth inhibition of human WM266.4 cells expressing BRAF V600E mutant after 5 days by SRB assay; assay type: functional; conditions: WM 266-4, 120 h
Procedure, shortened: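 WM266.4 human melanoma cells, which are driven by mutant BRAF, were assayed for proliferation by sulforhodamine B (SRB) staining; the value is a GI50.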

[6] = molecular target: Calcium/calmodulin-dependent protein kinase kinase 2 (Homo sapiens) (UniProt Q96RR4); assay: Inhibition of CAMKKb at 1 uM relative to control
Calcium/calmodulin-dependent protein kinase kinase 2 (Homo sapiens), sequence (Q96RR4 2-588 limits assumed): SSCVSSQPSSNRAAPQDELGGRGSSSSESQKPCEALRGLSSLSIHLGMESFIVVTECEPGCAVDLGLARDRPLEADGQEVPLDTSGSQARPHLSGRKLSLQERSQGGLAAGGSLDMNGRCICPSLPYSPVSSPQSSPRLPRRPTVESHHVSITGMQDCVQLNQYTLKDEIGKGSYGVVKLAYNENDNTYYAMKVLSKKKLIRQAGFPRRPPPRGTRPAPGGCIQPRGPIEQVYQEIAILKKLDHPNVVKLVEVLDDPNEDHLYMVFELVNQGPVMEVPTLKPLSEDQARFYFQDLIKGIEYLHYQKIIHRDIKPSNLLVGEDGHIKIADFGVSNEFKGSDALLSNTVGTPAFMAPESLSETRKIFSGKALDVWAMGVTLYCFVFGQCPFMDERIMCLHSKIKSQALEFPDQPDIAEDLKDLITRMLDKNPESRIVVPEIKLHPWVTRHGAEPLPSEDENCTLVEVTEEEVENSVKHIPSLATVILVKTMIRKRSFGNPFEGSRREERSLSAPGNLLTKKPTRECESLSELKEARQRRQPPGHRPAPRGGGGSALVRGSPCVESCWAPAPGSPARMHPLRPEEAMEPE

[7] = molecular target: T1, Serine/threonine-protein kinase D1 (Homo sapiens) (UniProt Q15139); assay: Inhibition of PKD1 at 1 uM relative to control
T1 sequence (whole entry): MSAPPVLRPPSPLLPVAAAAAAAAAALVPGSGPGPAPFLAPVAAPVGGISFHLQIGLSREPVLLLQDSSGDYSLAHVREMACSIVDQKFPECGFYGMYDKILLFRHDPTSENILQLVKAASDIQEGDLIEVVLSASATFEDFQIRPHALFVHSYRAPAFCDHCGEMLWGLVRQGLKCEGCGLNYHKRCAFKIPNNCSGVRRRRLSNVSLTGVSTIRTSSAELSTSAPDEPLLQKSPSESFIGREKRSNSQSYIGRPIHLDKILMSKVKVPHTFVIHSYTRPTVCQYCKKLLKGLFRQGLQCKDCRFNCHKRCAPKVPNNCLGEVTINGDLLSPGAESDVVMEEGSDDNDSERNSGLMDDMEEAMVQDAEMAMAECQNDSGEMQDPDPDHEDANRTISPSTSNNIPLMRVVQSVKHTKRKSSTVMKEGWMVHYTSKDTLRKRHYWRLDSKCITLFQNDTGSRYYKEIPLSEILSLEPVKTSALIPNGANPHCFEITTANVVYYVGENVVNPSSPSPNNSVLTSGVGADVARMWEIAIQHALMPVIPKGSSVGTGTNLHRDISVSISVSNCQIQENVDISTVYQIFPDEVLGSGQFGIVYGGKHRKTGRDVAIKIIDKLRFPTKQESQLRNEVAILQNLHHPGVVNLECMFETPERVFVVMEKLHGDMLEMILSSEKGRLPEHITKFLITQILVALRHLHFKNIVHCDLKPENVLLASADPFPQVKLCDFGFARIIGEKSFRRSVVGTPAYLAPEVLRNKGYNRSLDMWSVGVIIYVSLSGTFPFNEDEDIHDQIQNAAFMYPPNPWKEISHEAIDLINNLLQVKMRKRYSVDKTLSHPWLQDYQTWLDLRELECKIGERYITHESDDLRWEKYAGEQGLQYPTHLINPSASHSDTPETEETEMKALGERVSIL

[8] = molecular target: T2, Serine/threonine-protein kinase BRSK2 (Homo sapiens) (UniProt Q8IWQ3); assay: Inhibition of BRSK2 at 1 uM relative to control
T2 sequence (whole entry): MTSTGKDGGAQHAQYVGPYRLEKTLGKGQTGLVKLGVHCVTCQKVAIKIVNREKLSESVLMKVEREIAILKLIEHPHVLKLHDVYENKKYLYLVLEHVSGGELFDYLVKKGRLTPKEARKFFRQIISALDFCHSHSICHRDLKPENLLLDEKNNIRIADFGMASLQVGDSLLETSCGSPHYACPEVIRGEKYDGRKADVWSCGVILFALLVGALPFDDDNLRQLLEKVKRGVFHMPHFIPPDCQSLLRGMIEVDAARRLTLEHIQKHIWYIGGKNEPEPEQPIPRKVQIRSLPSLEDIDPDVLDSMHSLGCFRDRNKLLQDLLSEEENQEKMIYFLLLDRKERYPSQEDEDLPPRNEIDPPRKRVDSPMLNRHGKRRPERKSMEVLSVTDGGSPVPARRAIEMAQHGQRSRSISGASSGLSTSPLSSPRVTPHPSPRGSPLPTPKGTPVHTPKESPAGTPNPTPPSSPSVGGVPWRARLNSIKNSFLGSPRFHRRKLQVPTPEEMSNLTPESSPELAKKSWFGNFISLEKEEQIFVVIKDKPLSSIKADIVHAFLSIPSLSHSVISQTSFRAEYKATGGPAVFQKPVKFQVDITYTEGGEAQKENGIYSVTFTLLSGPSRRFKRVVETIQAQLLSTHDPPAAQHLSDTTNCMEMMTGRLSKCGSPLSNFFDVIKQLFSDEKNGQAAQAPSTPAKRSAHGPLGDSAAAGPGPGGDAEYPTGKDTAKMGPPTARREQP

[9] = molecular target: Cyclin-dependent kinase 2 (Homo sapiens) (UniProt P24941); assay: Inhibition of CDK2/cyclin A at 1 uM relative to control
[10] = molecular target: Serine/threonine-protein kinase pim-3 (Homo sapiens) (UniProt Q86V86); assay: Inhibition of PIM3 at 1 uM relative to control
[11] = molecular target: Mitogen-activated protein kinase 1 (Homo sapiens) (UniProt P28482); assay: Inhibition of ERK2 at 1 uM relative to control
Mitogen-activated protein kinase 1 (Homo sapiens), sequence (P28482 whole entry): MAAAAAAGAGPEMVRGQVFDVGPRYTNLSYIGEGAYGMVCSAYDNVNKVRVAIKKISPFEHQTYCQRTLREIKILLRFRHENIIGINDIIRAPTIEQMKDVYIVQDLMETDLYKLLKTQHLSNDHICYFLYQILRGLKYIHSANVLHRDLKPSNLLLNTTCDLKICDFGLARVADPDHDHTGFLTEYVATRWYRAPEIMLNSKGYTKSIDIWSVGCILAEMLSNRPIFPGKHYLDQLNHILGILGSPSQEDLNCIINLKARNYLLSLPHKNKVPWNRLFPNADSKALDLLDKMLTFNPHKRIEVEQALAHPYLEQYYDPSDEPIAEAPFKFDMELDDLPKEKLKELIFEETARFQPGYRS

[12] = molecular target: MAP kinase-interacting serine/threonine-protein kinase 2 (Homo sapiens) (UniProt Q9HBH9); assay: Inhibition of MNK2 at 1 uM relative to control
[13] = molecular target: Mitogen-activated protein kinase 10 (Homo sapiens) (UniProt P53779); assay: Inhibition of JNK3 at 1 uM relative to control
Mitogen-activated protein kinase 10 (Homo sapiens), sequence (P53779 whole entry): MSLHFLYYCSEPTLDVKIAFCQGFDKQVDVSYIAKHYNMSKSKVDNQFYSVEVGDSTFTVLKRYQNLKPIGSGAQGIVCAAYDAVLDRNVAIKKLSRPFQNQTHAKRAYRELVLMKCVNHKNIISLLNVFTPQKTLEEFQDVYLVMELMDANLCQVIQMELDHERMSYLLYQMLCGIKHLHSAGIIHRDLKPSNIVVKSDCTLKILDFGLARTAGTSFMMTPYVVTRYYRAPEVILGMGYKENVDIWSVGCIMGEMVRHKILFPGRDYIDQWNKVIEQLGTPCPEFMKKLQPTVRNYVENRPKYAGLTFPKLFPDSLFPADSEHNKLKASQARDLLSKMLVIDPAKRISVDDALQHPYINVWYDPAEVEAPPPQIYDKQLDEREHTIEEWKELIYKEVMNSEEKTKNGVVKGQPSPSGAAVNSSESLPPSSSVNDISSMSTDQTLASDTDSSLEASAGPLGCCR

[14] = molecular target: T3, 5'-AMP-activated protein kinase subunit beta-1 (Homo sapiens) (UniProt Q9Y478); assay: Inhibition of AMPK at 1 uM relative to control
T3 sequence (whole entry): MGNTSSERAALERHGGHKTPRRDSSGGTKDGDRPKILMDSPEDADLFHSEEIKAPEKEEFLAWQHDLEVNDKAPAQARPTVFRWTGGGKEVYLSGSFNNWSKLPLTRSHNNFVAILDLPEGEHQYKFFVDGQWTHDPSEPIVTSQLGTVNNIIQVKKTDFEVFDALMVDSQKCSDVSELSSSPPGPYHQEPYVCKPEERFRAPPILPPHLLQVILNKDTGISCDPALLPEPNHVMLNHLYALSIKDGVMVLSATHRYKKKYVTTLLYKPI

[15] = molecular target: Serine/threonine-protein kinase pim-1 (Homo sapiens) (UniProt P11309); assay: Inhibition of PIM1 at 1 uM relative to control
Serine/threonine-protein kinase pim-1 (Homo sapiens), sequence (P11309 whole entry, looked up): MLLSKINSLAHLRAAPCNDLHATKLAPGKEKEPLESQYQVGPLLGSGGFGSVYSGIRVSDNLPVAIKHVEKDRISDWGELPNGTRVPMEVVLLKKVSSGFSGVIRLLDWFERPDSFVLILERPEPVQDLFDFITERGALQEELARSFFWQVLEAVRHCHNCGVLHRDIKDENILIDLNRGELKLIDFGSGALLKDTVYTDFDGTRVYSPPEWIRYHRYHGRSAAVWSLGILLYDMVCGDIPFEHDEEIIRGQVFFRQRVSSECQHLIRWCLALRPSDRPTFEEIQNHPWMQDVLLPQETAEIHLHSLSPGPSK

[16] = molecular target: [Pyruvate dehydrogenase (acetyl-transferring)] kinase isozyme 1, mitochondrial (Homo sapiens) (UniProt Q15118); assay: Inhibition of PDK1 at 1 uM relative to control
[17] = molecular target: MAP kinase-activated protein kinase 2 (Homo sapiens) (UniProt P49137); assay: Inhibition of MAPKAP-K2 at 1 uM relative to control
MAP kinase-activated protein kinase 2 (Homo sapiens), sequence (P49137 whole entry, looked up): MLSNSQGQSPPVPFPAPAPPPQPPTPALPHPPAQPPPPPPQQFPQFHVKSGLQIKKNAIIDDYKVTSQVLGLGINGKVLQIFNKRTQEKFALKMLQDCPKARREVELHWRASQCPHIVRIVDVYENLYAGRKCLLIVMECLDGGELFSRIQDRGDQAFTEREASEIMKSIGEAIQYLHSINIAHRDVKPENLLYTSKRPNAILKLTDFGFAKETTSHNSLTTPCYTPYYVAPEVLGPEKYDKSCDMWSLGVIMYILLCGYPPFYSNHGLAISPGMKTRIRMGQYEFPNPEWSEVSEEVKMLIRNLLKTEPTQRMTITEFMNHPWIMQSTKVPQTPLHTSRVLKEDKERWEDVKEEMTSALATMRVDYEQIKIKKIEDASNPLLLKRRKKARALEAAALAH

| Compound | residual activity [1] [%] | residual activity [2] [%] | residual activity [3] [%] | residual activity [4] [%] | GI50 [5] [nM] | residual activity [6] [%] | residual activity [7] [%] | residual activity [8] [%] | residual activity [9] [%] | residual activity [10] [%] | residual activity [11] [%] | residual activity [12] [%] | residual activity [13] [%] | residual activity [14] [%] | residual activity [15] [%] | residual activity [16] [%] | residual activity [17] [%] |
| --- | --- | --- | --- | --- | --- | --- | --- | --- | --- | --- | --- | --- | --- | --- | --- | --- | --- |
| O=C(Nc1cc(C(F)(F)F)ccc1F)Nc1ccc(Oc2ccnc3[nH]c(=O)[nH]c23)c2ccccc12 | 75 | 100 | 100 | 100 | 290 | 100 | 75 | 50 | 100 | 100 | 100 | 100 | 100 | 100 | 75 | 100 | 100 |
| CSc1cc(Oc2ccnc3[nH]c(=O)[nH]c23)ccc1NC(=O)Nc1cccc(C(F)(F)F)c1 | 75 | 100 | 100 | 100 | 1060 | 50 | 75 | 50 | 100 | 100 | 100 | 100 | 100 | 100 | 100 | 100 | 100 |
| CC(C)(C)c1cccc(NC(=O)Nc2ccc(Oc3ccnc4[nH]c(=O)[nH]c34)c3ccccc23)c1 | 75 | 75 | 75 | 75 | 3900 | 75 | 75 | 75 | 100 | 75 | 75 | 100 | 75 | 75 | 75 | 100 | 75 |
